NRP1-CendR mod: alters CendR peptide binding to human NRP-1 | O14786 | FAM-RPARPAR peptide binding to NRP-1, fluorescence polarization | inhibition, % at 25 µM | 360,000 tested, 0.85% active;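 active = inhibition or corrected inhibition above about 18%, plus a signal ratio from 0.5 to 1.5, limit read from the data, passing the limit was not always enough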
Target sequence (O14786 whole entry, looked up): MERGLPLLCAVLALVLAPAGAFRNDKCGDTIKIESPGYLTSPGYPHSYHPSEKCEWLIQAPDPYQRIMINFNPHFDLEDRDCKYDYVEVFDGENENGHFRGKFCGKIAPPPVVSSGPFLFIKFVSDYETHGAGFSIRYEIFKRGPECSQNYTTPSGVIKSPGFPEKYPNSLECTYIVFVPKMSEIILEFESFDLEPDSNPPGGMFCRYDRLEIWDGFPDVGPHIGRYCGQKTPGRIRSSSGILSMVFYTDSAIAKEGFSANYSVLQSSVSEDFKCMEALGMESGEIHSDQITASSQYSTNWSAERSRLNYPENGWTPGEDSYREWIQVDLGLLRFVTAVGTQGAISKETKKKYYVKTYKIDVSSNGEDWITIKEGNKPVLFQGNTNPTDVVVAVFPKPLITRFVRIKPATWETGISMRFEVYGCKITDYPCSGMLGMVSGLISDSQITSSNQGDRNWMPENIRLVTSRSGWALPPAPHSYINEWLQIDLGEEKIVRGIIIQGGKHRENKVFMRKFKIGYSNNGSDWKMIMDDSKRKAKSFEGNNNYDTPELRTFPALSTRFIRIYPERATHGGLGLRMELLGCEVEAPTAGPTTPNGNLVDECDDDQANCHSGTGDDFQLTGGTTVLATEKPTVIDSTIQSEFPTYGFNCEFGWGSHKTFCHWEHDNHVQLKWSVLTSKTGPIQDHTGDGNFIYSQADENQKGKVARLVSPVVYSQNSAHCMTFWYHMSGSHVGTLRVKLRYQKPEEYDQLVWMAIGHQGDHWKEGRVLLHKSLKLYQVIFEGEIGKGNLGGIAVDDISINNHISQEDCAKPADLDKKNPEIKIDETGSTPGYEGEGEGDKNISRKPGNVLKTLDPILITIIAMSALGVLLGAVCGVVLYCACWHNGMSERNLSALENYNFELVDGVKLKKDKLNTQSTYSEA
MT1-MMP act inh: MT1-MMP (human) activation inhibition; P50281; HT1080 RFP-PRO-GFP cells, GFP/RFP ratio fluorescence, overnight; percent of plate control window, DMSO zero; GFP/RFP ratio change, % at 20 µM; 360,000 tested, 0.061% active;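 active = GFP/RFP ratio change of at least 30% with cell ATP level not reduced by more than half and red fluorescence within 50% of control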
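Material – HT1080 RFP-PRO-GFP cells · Control set – DMSO wells and RFP-L50D-GFP cells · Incubation – overnight cell settling, then overnight compound exposure, 37 °C, 5% CO2 · Compound dosing – single-point 20 µM compound, 1% DMSO · Read-out – GFP/RFP fluorescence ratio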
DAGLB inh: diacylglycerol lipase beta (human) inhibition; Q8NCG7; 340,000 tested, 0.059% active; inhibition, % at 5.17 µM; HEK293T DAGLB membrane lysate, EnzChek fluorogenic substrate; AID 504411; in the data active = inhibition above about 34%
SENP1 FRET inh: blocks the human SENP1 SUMO protease catalytic domain. Q9P0U3. recombinant SENP1 catalytic domain, CyPet-SUMO1-YPet FRET cleavage. inhibition, % at 10 µM. 360,000 tested, 0.21% active;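 active = inhibition at least 30% at 10 µM, raw YFP signal under a set limit, fluorescence ratio 0.5 to 1.5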
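Assay system – human recombinant His6-tagged SENP1 catalytic domain enzyme · Input – SENP1 enzyme, 20 pM final · Buffer or medium – Tris pH 8 buffer plus EDTA, NaCl, BME, BSA, NP40, catalase · Schedule – 50 min reaction at room temperature · Technique – FRET read of cyan and yellow fluorescence · Control set – no-enzyme wells low, DMSO-plus-enzyme wells high control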
MIN6 prolif: inducers of beta-cell replication in MIN6 cells; MIN6 cells proliferation, ATPlite luminescence, 48 h; cells starved in 0.2% serum; 100% = growth in 10% serum; proliferation, % at 10 µM; 330,000 tested, 0.29% active; AID 2380;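 active = compounds whose signal lies at least 3.5 SD above the mean of all wells on their plate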
Myeloid diff MLP: compounds promoting myeloid differentiation | ER-HoxA9 myeloid progenitors, lysozyme-GFP differentiation, flow cytometry | calls only at 10 µM | 360,000 tested, 1% active;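 active = normalized GFP-positive differentiation at or above the plate's own cutoff, the solvent-only control mean plus 3 SD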;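 note: cells exposed to compound for four days before flow analysis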
Myeloid diff CP1: myeloid differentiation induction. shares compounds with Myeloid diff MLP. ER-HoxA9 myeloid progenitors, GFP/Mac1 double-positive flow. calls only. 2,300 tested, 2% active. AID 651706;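 active = share of green or green-and-red cells above 9 and 9% in run 1 or 4 and 3% in run 2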
GFP autofluor: counter-screen for myeloid differentiation promoters: compound fluorescence | shares compounds with Myeloid diff MLP | ER-HoxA9 myeloid progenitors, no estrogen, GFP autofluorescence flow cytometry; vehicle wells 0%, positive control 100% | fluorescence response, % (no concentration beside the values) | 2,300 tested, 7.4% active;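 active = over 5% cells positive for green fluorescent reporter, or over 2% positive for both it and APC stain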
Numbers stand for hits; n = inactive; x = no result given; + = active, no number. Shown are actives, neighbours in structure and some others; about 2.4% of the full set was active somewhere.

SMILES	NRP1-CendR mod	MT1-MMP act inh	DAGLB inh	SENP1 FRET inh	MIN6 prolif	Myeloid diff MLP	Myeloid diff CP1	GFP autofluor
CC(NC(=O)c1ccccc1Cl)C(=O)O (stereo unspecified)	n	n	n	n	n	n	x	x
Cc1ccc(CN2C(=O)N/C(=C\c3ccc(N4CCOCC4)cc3)C2=O)cc1	n	n	n	n	n	n	x	x
CCc1nnc(NC(=O)CCS(=O)(=O)Cc2ccccc2)s1	n	n	n	n	n	+	n	n
c1coc(CNc2c3c(nc4ncnn24)CCCC3)c1	n	n	n	n	n	n	x	x
Cc1ccc(S(=O)(=O)Nc2ccc(S(=O)(=O)NCC3CCCO3)cc2)cc1 (stereo unspecified)	n	n	n	n	n	n	x	x
C=CCn1c(=N)n(CC(=O)c2ccc(Br)s2)c2ccccc21	n	n	n	n	n	n	x	x
CC1(C)CC(=O)C(C=Nc2ccc(C(=O)c3ccccc3)cc2N=CC2=C(O)CC(C)(C)CC2=O)=C(O)C1	n	n	n	n	n	+	n	n
O=P(O)(Cc1ccccc1)Cc1ccccc1	n	n	n	n	n	n	x	x
COc1ccc(NC(=O)C2CCN(S(=O)(=O)c3cccs3)CC2)cc1OC	n	n	n	n	n	n	x	x
O=C(Nc1ccc(Cl)cc1)N[C@@H]1CC[C@H](CCNS(=O)(=O)c2ccccc2F)O[C@@H]1CO	n	n	x	n	x	n	x	x
CCCS(=O)(=O)N1CCN=C1SCc1cccnc1	n	n	n	n	n	n	x	x
Cc1ccc(Nc2nc(=O)c3cccnc3s2)c(Br)c1	n	n	n	n	n	+	+	n
Cc1cc(C)cc(C(=O)N(c2ccccn2)C(C)c2ccco2)c1 (stereo unspecified)	n	n	n	n	n	n	x	x
O=[N+]([O-])c1ccc(-c2ccc(/C=N/Nc3nc(N4CCCC4)nc(N4CCCC4)n3)o2)cc1	n	n	n	n	n	+	n	6.0
CN1CCS/C1=C/C=C1/SC(=S)N(Cc2ccccc2)C1=O	n	n	n	n	x	+	n	23
COc1ccccc1CC(NC(C)=O)C(=O)NC1CCN(C(=O)c2ccc([N+](=O)[O-])cc2)CC1 (stereo unspecified)	n	n	n	n	n	n	x	x
CCN(CC)c1ccc(/C=C2\CCC(/C=N/NC(=O)c3ccc(=O)n(C)c3)=C2N2CCOCC2)cc1	n	n	n	n	n	+	n	98
CC(C)C/C=C1\CCc2c([nH]c3ccccc23)C1=O	n	n	n	n	n	n	x	x
Cc1cccc(N=N/C(=C\O)C(=O)c2cccs2)c1	n	n	n	n	n	n	x	x
CC1(C)CN(CCc2ccccc2)C(=O)[C@H]1CC(=O)Nc1ccccc1	n	n	n	n	x	+	n	10.1
CCCCCn1c(=O)[nH]c2cc(C(=O)NCCc3ccc(OC)c(OC)c3)ccc2c1=O	n	n	n	n	n	n	x	x
CCOC(=O)C1(CCOc2ccccc2)CCN(Cc2cccc(OC)c2)CC1	n	n	n	n	x	+	n	n
COc1ccc(-c2cc(C(=O)Nc3ccccc3SC)no2)cc1	n	n	n	n	n	n	x	x
O=C(CSc1nc2ccc(F)cc2c(=O)n1-c1ccccc1)Nc1ccc2c(c1)CCC2	n	n	x	n	x	+	n	n
CCOc1cccc(/C=N/NC(=O)c2cc(-c3cccn3C)n[nH]2)c1O	n	n	n	n	n	+	n	n
SMILES	NRP1-CendR mod	MT1-MMP act inh	DAGLB inh	SENP1 FRET inh	MIN6 prolif	Myeloid diff MLP	Myeloid diff CP1	GFP autofluor
COC(=O)C=CSC(=S)C1CCCC1=N (stereo unspecified)	n	n	n	n	x	n	x	x
CC(CC(=O)Nc1ccc2c(c1)c(=O)n(C)n2Cc1ccc(Cl)cc1)C(F)(F)F (stereo unspecified)	n	n	x	n	x	n	x	x
C=CCn1c(=O)n(C(=O)OCC)c2cc(Br)ccc21	n	n	n	n	n	n	x	x
Nc1ccc2c3c(cccc13)C(=O)N(c1ccccc1)C2=O	n	n	n	n	x	+	n	n
Cc1cc(C)cc(C(=O)NCC(=O)OCC(=O)NCC(F)(F)F)c1	n	n	n	n	n	n	x	x
Cc1ccc(OC(C)C(=O)Nc2ccccc2C(=O)N2CCOCC2)cc1 (stereo unspecified)	n	n	n	n	n	n	x	x
COc1ccc(/C=N/NC(=O)CN(C2=NS(=O)(=O)c3ccccc32)c2ccccc2)cc1	n	n	n	n	n	n	x	x
Cc1cccc(NC(=O)CSCC(=O)Nc2cccc(S(=O)(=O)N3CCCCCC3)c2)c1	n	n	n	n	n	n	x	x
Cc1ccc(NC(=O)c2ccc(=O)[nH]c2)cc1S(=O)(=O)N1CCCCC1	n	n	n	n	n	n	n	n
COc1ccc([C@H]2C[C@H](n3cc(COC(=O)c4ccccc4)nn3)[C@@H](O)CN2C(=O)c2cccs2)cc1	n	n	n	n	x	n	x	x
COc1nc(-c2ccccc2)nc(C)c1CC(=O)O	n	n	n	n	n	n	n	n
O=C(Nc1sccc1C(=O)NCc1ccco1)c1cccnc1	n	n	n	n	n	n	n	n
O=C1/C(=C/c2cccnc2)SC(=S)N1c1ccccc1	n	n	n	n	n	n	x	x
COc1cccc(C(O)c2nc(-c3ccccc3OC)cs2)c1 (stereo unspecified)	n	n	x	n	x	n	x	x
CCCn1cc(S(=O)(=O)CC(=O)NC2CCCCC2)c2ccccc21	n	x	n	n	n	x	n	n
Cc1cccc2cc(CN(Cc3cccs3)S(=O)(=O)c3ccc4c(c3)OCCO4)c(=O)[nH]c12	n	n	n	n	n	n	n	n
O=C(CSc1nnc(C2CC2)n1-c1ccccc1)NCCc1ccccc1	n	n	n	n	n	n	x	x
Cc1nn(-c2ccccc2)c(/N=C/c2ccccc2O)c1-c1ccccc1	n	n	n	n	n	n	x	x
Cc1nn(Cc2c(F)c(F)c(F)c(F)c2F)c(C)c1NC(=O)c1ccc(COc2ccc(F)cc2)o1	n	n	n	n	n	n	x	x
Cc1ccc(S(=O)(=O)Nc2nc3ccccc3s2)cc1	n	n	n	n	n	n	x	x
C#CCCC/C(=C\C(=O)N(C)[C@H](C(=O)N(C)[C@H](C(=O)N(C)[C@H](C(=O)N(C)[C@H](C(N)=O)C(C)C)C(C)C)C(C)C)C(C)C)OC	n	n	n	n	n	n	n	n
O=S(=O)(NC1CCN(Cc2ccccc2)CC1)c1cccc2cccnc12	n	x	n	n	n	n	n	n
CC(=O)OCCCNc1cc(Sc2nc3ccccc3s2)c2nonc2c1[N+](=O)[O-]	n	n	n	n	n	x	x	x
O=C(C[C@@H]1CC[C@@H]2[C@H](COC[C@H](O)CN2S(=O)(=O)c2ccccc2)O1)Nc1ccccc1	n	n	x	n	x	n	x	x
COC(=O)c1cc(NC(=O)CN2CCc3cc4c(cc3C2)OCCCO4)cc(C(=O)OC)c1	n	n	n	n	n	n	n	n

Assay outcomes from PubChem.
